Measured values as given in ChEMBL document CHEMBL1649475, “In vivo pharmacodynamic profile of tigecycline against phenotypically diverse Escherichia coli and Klebsiella pneumoniae isolates” (Antimicrob Agents Chemother, 2009).
Converted amounts (≈) assume the structure as drawn.

Assays:
Escherichia coli [1] = experiment: Antibacterial activity against Escherichia coli isolate 54 by broth microdilution method; format: functional
Procedure, shortened: (§1)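 Tigecycline MICs by broth microdilution per CLSI guidelines, run in triplicate. Mueller-Hinton broth was prepared fresh less than 12 h before testing.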

Escherichia coli [2] = experiment: Antibacterial activity against Escherichia coli isolate 120 by broth microdilution method; format: functional; procedure, shortened: as §1
Escherichia coli [3] = experiment: Antibacterial activity against extended-spectrum beta-lactamase producing Escherichia coli isolate 315 by broth microdilution method; format: functional; procedure, shortened: as §1
Escherichia coli [4] = experiment: Antibacterial activity against extended-spectrum beta-lactamase producing Escherichia coli isolate 321 by broth microdilution method; format: functional; procedure, shortened: as §1
Escherichia coli [5] = experiment: Antibacterial activity against extended-spectrum beta-lactamase producing Escherichia coli isolate 322 by broth microdilution method; format: functional; procedure, shortened: as §1
Klebsiella pneumoniae [6] = experiment: Antibacterial activity against Klebsiella pneumoniae isolate 134 by broth microdilution method; format: functional; procedure, shortened: as §1
Klebsiella pneumoniae [7] = experiment: Antibacterial activity against Klebsiella pneumoniae isolate 135 by broth microdilution method; format: functional; procedure, shortened: as §1
Klebsiella pneumoniae [8] = experiment: Antibacterial activity against extended-spectrum beta-lactamase producing Klebsiella pneumoniae isolate 255 by broth microdilution method; format: functional; procedure, shortened: as §1
Klebsiella pneumoniae [9] = experiment: Antibacterial activity against extended-spectrum beta-lactamase producing Klebsiella pneumoniae isolate 266 by broth microdilution method; format: functional; procedure, shortened: as §1
Klebsiella pneumoniae [10] = experiment: Antibacterial activity against extended-spectrum beta-lactamase producing Klebsiella pneumoniae isolate 320 by broth microdilution method; format: functional; procedure, shortened: as §1
Klebsiella pneumoniae [11] = experiment: Antibacterial activity against carbapenemase producing Klebsiella pneumoniae isolate 321 by broth microdilution method; format: functional; procedure, shortened: as §1
[12] = Ratio of fAUC to MIC in Escherichia coli isolate 54-infected ICR mouse at 80% maximal effective concentration; format: functional
Procedure, shortened: (§2)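 EI50, EI80 and the static exposure were read from fitted curves. Free AUC came from earlier mouse PK using concentration-dependent protein binding set at Cmax. MICs were run in triplicate by CLSI broth microdilution in Mueller-Hinton broth prepared <12 h before testing, or by Etest.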

[13] = Half life in ICR mouse at 50 mg/kg, sc; format: ADME, organism-based; design: dose 50 mg/kg, route subcutaneous; details: in vivo
[14] = Ratio of fAUC to MIC in Escherichia coli isolate 120-infected ICR mouse at 80% maximal effective concentration; format: functional; procedure, shortened: as §2
[15] = Ratio of fAUC to MIC in extended-spectrum beta-lactamase producing Escherichia coli isolate 315-infected ICR mouse at 80% maximal effective concentration; format: functional; procedure, shortened: as §2
[16] = Ratio of fAUC to MIC in extended-spectrum beta-lactamase producing Escherichia coli isolate 321-infected ICR mouse at 80% maximal effective concentration; format: functional; procedure, shortened: as §2
[17] = Ratio of fAUC to MIC in extended-spectrum beta-lactamase producing Escherichia coli isolate 322-infected ICR mouse at 80% maximal effective concentration; format: functional; procedure, shortened: as §2
[18] = Ratio of fAUC to MIC in Klebsiella pneumoniae isolate 134-infected ICR mouse at 80% maximal effective concentration; format: functional; procedure, shortened: as §2
[19] = Ratio of fAUC to MIC in Klebsiella pneumoniae isolate 135-infected ICR mouse at 80% maximal effective concentration; format: functional; procedure, shortened: as §2
[20] = Ratio of fAUC to MIC in extended-spectrum beta-lactamase producing Klebsiella pneumoniae isolate 255-infected ICR mouse at 80% maximal effective concentration; format: functional; procedure, shortened: as §2
[21] = Ratio of fAUC to MIC in extended-spectrum beta-lactamase producing Klebsiella pneumoniae isolate 266-infected ICR mouse at 80% maximal effective concentration; format: functional; procedure, shortened: as §2
[22] = Ratio of fAUC to MIC in extended-spectrum beta-lactamase producing Klebsiella pneumoniae isolate 320-infected ICR mouse at 80% maximal effective concentration; format: functional; procedure, shortened: as §2
[23] = Ratio of fAUC to MIC in carbapenemase producing Klebsiella pneumoniae isolate 321-infected ICR mouse at 80% maximal effective concentration; format: functional; procedure, shortened: as §2
[24] = Ratio of fAUC to MIC in Escherichia coli isolate 54-infected ICR mouse at 50% maximal effective concentration; format: functional; procedure, shortened: as §2
[25] = Ratio of fAUC to MIC in Escherichia coli isolate 120-infected ICR mouse at 50% maximal effective concentration; format: functional; procedure, shortened: as §2
[26] = Ratio of fAUC to MIC in extended-spectrum beta-lactamase producing Escherichia coli isolate 315-infected ICR mouse at 50% maximal effective concentration; format: functional; procedure, shortened: as §2
[27] = Ratio of fAUC to MIC in extended-spectrum beta-lactamase producing Escherichia coli isolate 321-infected ICR mouse at 50% maximal effective concentration; format: functional; procedure, shortened: as §2
[28] = Ratio of fAUC to MIC in extended-spectrum beta-lactamase producing Escherichia coli isolate 322-infected ICR mouse at 50% maximal effective concentration; format: functional; procedure, shortened: as §2
[29] = Ratio of fAUC to MIC in Klebsiella pneumoniae isolate 134-infected ICR mouse at 50% maximal effective concentration; format: functional; procedure, shortened: as §2

CN(C)c1cc(NC(=O)CNC(C)(C)C)c(O)c2c1C[C@H]1C[C@H]3[C@H](N(C)C)C(O)=C(C(N)=O)C(=O)[C@@]3(O)C(O)=C1C2=O [TIGECYCLINE] showed an MIC (Escherichia coli [1]) of 0.25 µg/mL (≈ 0.427 µM), an MIC (Escherichia coli [2]) of 0.125 µg/mL (≈ 0.213 µM) and an MIC (Escherichia coli [3]) of 0.5 µg/mL (≈ 0.854 µM). For the same compound, the MIC (Escherichia coli [4]) was 0.25 µg/mL (≈ 0.427 µM), the MIC (Escherichia coli [5]) was 0.25 µg/mL (≈ 0.427 µM) and the MIC (Klebsiella pneumoniae [6]) was 0.5 µg/mL (≈ 0.854 µM). The MIC (Klebsiella pneumoniae [7]) was 0.5 µg/mL (≈ 0.854 µM), the MIC (Klebsiella pneumoniae [8]) was 2 µg/mL (≈ 3.41 µM) and the MIC (Klebsiella pneumoniae [9]) was 0.5 µg/mL (≈ 0.854 µM). The MIC (Klebsiella pneumoniae [10]) was 2 µg/mL (≈ 3.41 µM), the MIC (Klebsiella pneumoniae [11]) was 0.5 µg/mL (≈ 0.854 µM) and the fAUC/MIC [12] was 7.7. The half-life [13] was 9.9 h, the fAUC/MIC [14] was 7.3 and the fAUC/MIC [15] was 4.46. It also gave a fAUC/MIC [16] of 9.07, a fAUC/MIC [17] of 10.6 and a fAUC/MIC [18] of 10. It also gave a fAUC/MIC [19] of 7.78, a fAUC/MIC [20] of 4.81 and a fAUC/MIC [21] of 7.15. For the same compound, the fAUC/MIC [22] was 3.27, the fAUC/MIC [23] was 7.48 and the fAUC/MIC [24] was 5.19. The fAUC/MIC [25] was 3.7, the fAUC/MIC [26] was 3.71 and the fAUC/MIC [27] was 6.4. For the same compound, the fAUC/MIC [28] was 6.27 and the fAUC/MIC [29] was 5.91.
